From ChEMBL document CHEMBL5058577, “EUbOPEN Chemogenomics Library 2 (Multiplex)” (2022)

Test system: U2OS
Assay: Multiplex assay against U2OS
Type: toxicity, cell-based
Details: human
Method in brief: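 Live cells were stained at seeding with Hoechst33342, BioTracker Green Microtubule Cytoskeleton Dye, MitoTracker Red and Annexin V Alexa Fluor 680, then imaged on a CQ1 microscope at 37°C and 5% CO2 after compound addition. CellPathfinder machine-learning gating split cells into Hoechst high-intensity objects or normal cells. Normal cells were split into healthy, pyknosed or fragmented nuclei, and pyknosed cells into mitotic or apoptotic. Tubulin, mitochondrial-mass and membrane-permeability phenotypes are per cents of healthy-nucleus cells.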

[1] = 12 h, 1 µM, compound concentration 1 uM, replicate 1
[2] = 12 h, 1 µM, compound concentration 1 uM, replicate 2
[3] = 12 h, 10 µM, compound concentration 10 uM, replicate 1
[4] = 12 h, 10 µM, compound concentration 10 uM, replicate 2
[5] = 24 h, 1 µM, compound concentration 1 uM, replicate 1
[6] = 24 h, 1 µM, compound concentration 1 uM, replicate 2
[7] = 24 h, 10 µM, compound concentration 10 uM, replicate 1
[8] = 24 h, 10 µM, compound concentration 10 uM, replicate 2
[9] = 48 h, 1 µM, compound concentration 1 uM, replicate 1
[10] = 48 h, 1 µM, compound concentration 1 uM, replicate 2
[11] = 48 h, 10 µM, compound concentration 10 uM, replicate 1
[12] = 48 h, 10 µM, compound concentration 10 uM, replicate 2

SMILES: COc1c(Nc2ccc(S(C)(=O)=O)nc2C)ncnc1OC1CCN(C(=O)OC(C)C)CC1 [ADP-597]
- Population Apoptotic (%) [1]: 82%
- Population Fragmented Nuclei (%) [1]: 23%
- Population Healthy Nuclei (%) [1]: 68%
- Population Hoechst High Intensity Objects (%) [1]: 2%
- Population Membrane Permeable-Phenotype (%) [1]: 7%
- Population Mitochondria Different-Phenotype (%) [1]: 1%
- Population Mitotic Cells (%) [1]: 17%
- Population Normal (%) [1]: 97%
- Population Pyknosed Nuclei (%) [1]: 8%
- Population Tubulin-Different-Phenotype (%) [1]: 5%
- Total Cell Count [1]: 208
- Population Apoptotic (%) [2]: 75%
- Population Fragmented Nuclei (%) [2]: 13%
- Population Healthy Nuclei (%) [2]: 78%
- Population Hoechst High Intensity Objects (%) [2]: 3%
- Population Membrane Permeable-Phenotype (%) [2]: 11%
- Population Mitotic Cells (%) [2]: 25%
- Population Normal (%) [2]: 96%
- Population Tubulin-Different-Phenotype (%) [2]: 2%
- Total Cell Count [2]: 95
- Population Apoptotic (%) [3]: 93%
- Population Fragmented Nuclei (%) [3]: 27%
- Population Healthy Nuclei (%) [3]: 60%
- Population Hoechst High Intensity Objects (%) [3]: 8%
- Population Membrane Permeable-Phenotype (%) [3]: 7%
- Population Mitochondria Different-Phenotype (%) [3]: 2%
- Population Mitotic Cells (%) [3]: 6%
- Population Normal (%) [3]: 91%
- Population Pyknosed Nuclei (%) [3]: 11%
- Population Tubulin-Different-Phenotype (%) [3]: 4%
- Total Cell Count [3]: 266
- Population Apoptotic (%) [4]: 85%
- Population Fragmented Nuclei (%) [4]: 10%
- Population Healthy Nuclei (%) [4]: 77%
- Population Hoechst High Intensity Objects (%) [4]: 4%
- Population Mitochondria Different-Phenotype (%) [4]: 3%
- Population Mitotic Cells (%) [4]: 14%
- Population Normal (%) [4]: 95%
- Population Tubulin-Different-Phenotype (%) [4]: 1%
- Total Cell Count [4]: 128
- Population Apoptotic (%) [5]: 88%
- Population Fragmented Nuclei (%) [5]: 24%
- Population Healthy Nuclei (%) [5]: 67%
- Population Hoechst High Intensity Objects (%) [5]: 3%
- Population Membrane Permeable-Phenotype (%) [5]: 7%
- Population Mitochondria Different-Phenotype (%) [5]: 3%
- Population Mitotic Cells (%) [5]: 11%
- Population Normal (%) [5]: 96%
- Population Pyknosed Nuclei (%) [5]: 7%
- Population Tubulin-Different-Phenotype (%) [5]: 3%
- Total Cell Count [5]: 239
- Population Apoptotic (%) [6]: 80%
- Population Fragmented Nuclei (%) [6]: 12%
- Population Healthy Nuclei (%) [6]: 79%
- Population Membrane Permeable-Phenotype (%) [6]: 8%
- Population Mitotic Cells (%) [6]: 20%
- Population Pyknosed Nuclei (%) [6]: 8%
- Population Tubulin-Different-Phenotype (%) [6]: 5%
- Total Cell Count [6]: 129
- Population Apoptotic (%) [7]: 88%
- Population Fragmented Nuclei (%) [7]: 30%
- Population Healthy Nuclei (%) [7]: 61%
- Population Hoechst High Intensity Objects (%) [7]: 6%
- Population Membrane Permeable-Phenotype (%) [7]: 8%
- Population Mitochondria Different-Phenotype (%) [7]: 2%
- Population Mitotic Cells (%) [7]: 12%
- Population Normal (%) [7]: 93%
- Population Pyknosed Nuclei (%) [7]: 8%
- Population Tubulin-Different-Phenotype (%) [7]: 4%
- Total Cell Count [7]: 305
- Population Apoptotic (%) [8]: 83%
- Population Fragmented Nuclei (%) [8]: 11%
- Population Healthy Nuclei (%) [8]: 80%
- Population Hoechst High Intensity Objects (%) [8]: 5%
- Population Membrane Permeable-Phenotype (%) [8]: 6%
- Population Mitochondria Different-Phenotype (%) [8]: 4%
- Population Mitotic Cells (%) [8]: 16%
- Population Normal (%) [8]: 94%
- Population Tubulin-Different-Phenotype (%) [8]: 1%
- Total Cell Count [8]: 155
- Population Apoptotic (%) [9]: 80%
- Population Fragmented Nuclei (%) [9]: 19%
- Population Healthy Nuclei (%) [9]: 72%
- Population Hoechst High Intensity Objects (%) [9]: 2%
- Population Membrane Permeable-Phenotype (%) [9]: 6%
- Population Mitochondria Different-Phenotype (%) [9]: 5%
- Population Mitotic Cells (%) [9]: 19%
- Population Normal (%) [9]: 97%
- Population Pyknosed Nuclei (%) [9]: 7%
- Population Tubulin-Different-Phenotype (%) [9]: 2%
- Total Cell Count [9]: 339
- Population Apoptotic (%) [10]: 81%
- Population Fragmented Nuclei (%) [10]: 20%
- Population Healthy Nuclei (%) [10]: 67%
- Population Membrane Permeable-Phenotype (%) [10]: 5%
- Population Mitochondria Different-Phenotype (%) [10]: 4%
- Population Mitotic Cells (%) [10]: 18%
- Population Pyknosed Nuclei (%) [10]: 12%
- Total Cell Count [10]: 185
- Population Apoptotic (%) [11]: 79%
- Population Fragmented Nuclei (%) [11]: 24%
- Population Healthy Nuclei (%) [11]: 62%
- Population Hoechst High Intensity Objects (%) [11]: 6%
- Population Membrane Permeable-Phenotype (%) [11]: 6%
- Population Mitochondria Different-Phenotype (%) [11]: 4%
- Population Mitotic Cells (%) [11]: 20%
- Population Normal (%) [11]: 93%
- Population Pyknosed Nuclei (%) [11]: 13%
- Population Tubulin-Different-Phenotype (%) [11]: 2%
- Total Cell Count [11]: 356
- Population Apoptotic (%) [12]: 92%
- Population Fragmented Nuclei (%) [12]: 10%
- Population Healthy Nuclei (%) [12]: 77%
- Population Hoechst High Intensity Objects (%) [12]: 3%
- Population Membrane Permeable-Phenotype (%) [12]: 4%
- Population Mitochondria Different-Phenotype (%) [12]: 0%
- Population Mitotic Cells (%) [12]: 8%
- Population Normal (%) [12]: 96%
- Population Pyknosed Nuclei (%) [12]: 11%
- Total Cell Count [12]: 223
